One may read the Kd as the free concentration of one partner at which half of the binding sites on the other are occupied at equilibrium, for simple one-to-one binding. Low readings indicate higher affinity, high ones lower affinity. The term IC50 denotes the midpoint of a concentration-inhibition curve. High values mean a need for much substance, low ones inhibition by little substance. A word on the Ki: it is the dissociation constant of the complex between target and ligand, obtained from inhibition or displacement. A high value points to weaker binding.

Drawing on BindingDB's records for doi:10.1016/j.bmc.2019.03.050 (University of Illinois At Chicago, 2019), this text covers Kd, IC50 and Ki for one compound.

The target in assay [1] is T1, Replicase polyprotein 1ab (Middle East respiratory syndrome-related coronavirus (isolate United Kingdom/H123990006/2012), UniProt K9N7C7). Briefly: Binding affinity to MERS-CoV papain-like protease by SPR analysis. An outline of the steps:
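SPR on Biacore T200. Enzyme at 50 µg/mL in 10 mM sodium acetate pH 5.5 amine-coupled to CM5 chip (~10,000 RU); blank flow cells as reference. Compounds 0-50 µM (2-fold series) in PBSP + 0.5 mM TCEP, 2% DMSO, 30 µL/min, 25°C; double-referenced. KD from steady-state responses fit to rectangular hyperbola; rate constants from global 1:1 Langmuir fit.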
For orientation: In SPR one partner is held on a chip, and binding of the other changes the refractive index at the surface.

For assay [2], the target named is T1, Replicase polyprotein 1ab. Briefly: Inhibition of MERS-CoV papain-like protease using Z-Arg-Leu-Arg-Gly-Gly-AMC as substrate preincubated for 5 mins followed by substrate addition and measured for 10 mins by fluorescence assay.
For assay [3], the target named is T1, Replicase polyprotein 1ab. Put plainly: Competitive-inhibition of MERS-CoV papain-like protease using varying levels of Z-Arg-Leu-Arg-Gly-Gly-AMC as substrate by Dixon-plot analysis.

T1 sequence (K9N7C7 854-2740 limits assumed): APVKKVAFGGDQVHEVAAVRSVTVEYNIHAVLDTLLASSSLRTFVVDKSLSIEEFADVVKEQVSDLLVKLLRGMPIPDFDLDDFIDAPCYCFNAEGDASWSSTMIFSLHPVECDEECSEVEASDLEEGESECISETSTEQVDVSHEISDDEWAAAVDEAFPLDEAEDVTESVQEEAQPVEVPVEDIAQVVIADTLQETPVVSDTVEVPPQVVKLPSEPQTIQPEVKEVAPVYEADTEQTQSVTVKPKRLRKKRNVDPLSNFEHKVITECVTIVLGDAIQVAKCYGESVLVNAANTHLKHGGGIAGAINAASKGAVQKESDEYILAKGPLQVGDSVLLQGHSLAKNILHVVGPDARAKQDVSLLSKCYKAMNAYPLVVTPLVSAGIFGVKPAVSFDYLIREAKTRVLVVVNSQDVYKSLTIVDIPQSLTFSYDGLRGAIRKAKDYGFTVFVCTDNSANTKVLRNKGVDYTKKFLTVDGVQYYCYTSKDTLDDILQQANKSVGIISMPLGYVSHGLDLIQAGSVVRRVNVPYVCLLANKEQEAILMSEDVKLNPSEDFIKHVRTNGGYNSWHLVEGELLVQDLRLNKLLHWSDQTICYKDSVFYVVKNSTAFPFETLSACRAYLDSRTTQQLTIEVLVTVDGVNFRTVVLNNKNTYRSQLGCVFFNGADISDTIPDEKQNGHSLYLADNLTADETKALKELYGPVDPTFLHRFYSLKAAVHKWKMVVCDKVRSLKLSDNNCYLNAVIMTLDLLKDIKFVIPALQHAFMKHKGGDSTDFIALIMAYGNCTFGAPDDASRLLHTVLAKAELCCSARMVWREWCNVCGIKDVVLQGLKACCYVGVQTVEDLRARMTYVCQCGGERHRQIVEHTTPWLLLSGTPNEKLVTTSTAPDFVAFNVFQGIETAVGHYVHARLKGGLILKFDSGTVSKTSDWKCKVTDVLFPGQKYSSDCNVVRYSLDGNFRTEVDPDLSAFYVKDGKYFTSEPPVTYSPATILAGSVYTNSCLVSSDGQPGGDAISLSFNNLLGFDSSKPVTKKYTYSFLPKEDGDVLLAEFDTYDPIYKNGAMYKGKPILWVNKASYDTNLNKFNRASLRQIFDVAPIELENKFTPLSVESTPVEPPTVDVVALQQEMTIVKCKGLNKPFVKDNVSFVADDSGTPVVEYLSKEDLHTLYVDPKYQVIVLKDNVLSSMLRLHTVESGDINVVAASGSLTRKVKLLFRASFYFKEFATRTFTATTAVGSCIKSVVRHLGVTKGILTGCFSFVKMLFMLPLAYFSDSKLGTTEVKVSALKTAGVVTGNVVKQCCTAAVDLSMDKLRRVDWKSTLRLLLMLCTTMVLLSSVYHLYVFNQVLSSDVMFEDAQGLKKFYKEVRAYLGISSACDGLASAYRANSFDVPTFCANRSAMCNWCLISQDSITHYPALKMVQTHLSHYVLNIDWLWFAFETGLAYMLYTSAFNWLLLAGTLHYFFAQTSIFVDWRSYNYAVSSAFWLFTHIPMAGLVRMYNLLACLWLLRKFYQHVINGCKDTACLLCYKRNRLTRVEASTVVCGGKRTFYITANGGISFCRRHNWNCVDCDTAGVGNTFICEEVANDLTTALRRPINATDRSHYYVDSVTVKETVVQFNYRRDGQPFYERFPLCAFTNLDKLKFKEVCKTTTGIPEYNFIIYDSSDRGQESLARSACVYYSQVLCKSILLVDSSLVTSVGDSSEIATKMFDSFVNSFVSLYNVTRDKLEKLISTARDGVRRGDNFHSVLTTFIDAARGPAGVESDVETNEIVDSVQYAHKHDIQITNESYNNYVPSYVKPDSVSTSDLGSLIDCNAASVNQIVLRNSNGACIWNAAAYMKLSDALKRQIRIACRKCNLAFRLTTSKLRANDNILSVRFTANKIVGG

In assay [1], `O=C(NC1=CC=CC2C(=O)C=C(c3nn[nH]n3)OC12)c1ccc(OCCCCc2ccccc2)cc1` (stereo not drawn) [ONO-1078] gave a Kd of 14.1 µM. For the same compound, inhibition in assay [2] was half-maximal at 25 µM (IC50). In assay [3], this compound came in with a Ki of 127 µM.
